Screening results: PubChem BioAssay, several laboratories
CTSL1 counter: cathepsin L1 inhibition, PFM18AAP counter-screen; recombinant F. hepatica cathepsin L1, Z-Leu-Arg-MCA fluorescence; inhibition, % at 5.96 µM; 0.49% of 300,000 active;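 active = inhibition above the mean of all tested compounds plus 3 SD, set per screening campaign, cut at about 17% in these data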;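 note: 0% = plate median of test compound wells and 100% = 1 µM Z-Phe-Ala-diazomethylketone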
core dimer inh: HCV core protein dimerization inhibition. TR-FRET GST/Flag-core106 dimerization, 1536-well. inhibition, % at 5 µM. 0.33% of 300,000 active. AID 1899;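 active = inhibition above the mean of all tested compounds plus 3 SD, set per screening campaign, cut at about 45% in these data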
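assay system = GST-tagged and Flag-tagged HCV core protein residues 1-106 | controls = unlabelled core106 and no-GST-core106 wells | incubation = compound-protein-antibody incubation 4 h at 22.5 °C | probe or stimulus = Eu donor and XL665 acceptor anti-tag antibodies | read-out = % inhibition based on acceptor/donor emission ratio | signal = TR-FRET 671 and 617 nm emission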
PP1 inh: counter-screen for PP5 inhibitors: inhibitors of human PP1-alpha; P62136; purified PP1alpha, OMFP fluorescence; inhibition, % at 6.7 µM; 0.9% of 320,000 active;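 active = inhibition above the mean inhibition of all tested compounds plus 3 SD, computed separately for each screening campaign, cut at about 15% in these data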
Target sequence (P62136 whole entry, looked up): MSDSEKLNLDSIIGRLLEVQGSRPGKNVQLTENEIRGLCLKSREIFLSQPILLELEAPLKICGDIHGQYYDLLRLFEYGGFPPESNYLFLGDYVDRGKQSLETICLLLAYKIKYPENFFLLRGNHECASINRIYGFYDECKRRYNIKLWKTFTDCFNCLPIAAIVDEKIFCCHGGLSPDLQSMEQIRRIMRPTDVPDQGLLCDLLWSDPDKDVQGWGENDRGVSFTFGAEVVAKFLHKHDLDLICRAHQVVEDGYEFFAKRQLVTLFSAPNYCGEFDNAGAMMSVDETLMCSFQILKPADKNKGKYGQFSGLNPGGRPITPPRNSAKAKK
NadD inh: NadD (S. aureus) enzyme inhibition; inhibition, % at 20 µM; AID 602399; 0.78% of 360,000 active; purified NadD enzyme, colorimetric absorbance read-out; in the data active = inhibition above about 26%
Myeloid diff MLP: myeloid differentiation induction. calls only at 10 µM. 1% of 360,000 active. ER-HoxA9 myeloid progenitors, lysozyme-GFP differentiation, flow cytometry;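 active = normalized GFP-positive differentiation at or above the plate's own cutoff, the solvent-only control mean plus 3 SD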;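 note: cells exposed to compound for four days before flow analysis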
PP5 inh: blocks human protein phosphatase 5 activity; AID 1987; P53041; 0.18% of 320,000 active; purified PP5c, OMFP substrate fluorescence; inhibition, % at 6.7 µM;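 active = inhibition above the campaign's mean inhibition across all tested compounds plus 3 SD, cut at about 9.5% in these data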;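 note: 0% = DMSO only and 100% = 100 µM cantharidin control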
Active calls of the source: *; i = inactive; ? = inconclusive; . = no result shown; + = active, no number. A selection: hits, their analogues and other compounds. The true share with any hit is near 3.1%.

SMILES	CTSL1 counter	core dimer inh	PP1 inh	NadD inh	Myeloid diff MLP	PP5 inh
C#CCOCCOCCOCCNc1nc(N2CCOCC2)nc(N2CCN(C(=O)CCCCCCCCCCNC(=O)[C@H]([C@@H](C)CC)n3cc(CCCCN=C(N)N)nn3)CC2)n1	3	-20	15*	11	i	-2
Oc1ccc(/C=N/Nc2cc(N3CCOCC3)nc(N3CCOCC3)n2)cc1	1	-9	-2	3	i	6
O=C(Nc1ccc(Nc2ccncc2)cc1)c1ccc([N+](=O)[O-])cc1	-5	4	0	-4	i	1
CCN(CC(=O)NCc1ccc(Cl)cc1)C(=O)c1cc(S(=O)(=O)N2CCOCC2)ccc1C	.	.	.	-3	i	.
C#CCOCCOCCOCCNc1nc(N2CCN(C(=O)[C@H](CCCCN)n3cc([C@@H](N)CC(C)C)nn3)CC2)nc(N2CCN(C(=O)[C@H](Cc3cc4ccccc4[nH]3)n3cc([C@@H](N)Cc4ccc(O)cc4)nn3)CC2)n1	3	-22	17*	7	i	4
Cc1ccc(CC(=O)O/N=C(\N)c2ccncc2)cc1	-6	4	-4	-7	+	1
Clc1ccc2c(N/N=C/c3ccc(Br)cc3)ccnc2c1	-2	-9	11	19	?	5
Cc1cc(C)c(NC(=O)CNC(=O)COC(=O)/C=C/c2cccs2)c(C)c1	-2	-8	-2	-8	i	1
COc1ccc(CNC(=O)CN(Cc2ccc(Cl)cc2)S(=O)(=O)c2ccccc2)cc1	4	1	1	4	+	3
Cc1ncc(CO)c2c1Oc1nc(-c3ccccc3F)nc(SCC(=O)N(C)c3ccccc3)c1C2	1	53*	9	21	i	1
CC(=O)Nc1ccc(NC(=O)C2C3C=CC(C3)C2C(=O)O)cc1 (centres undefined)	8	-9	-1	-5	i	-1
CCN(CC)S(=O)(=O)c1ccc(N2CCOCC2)c(NC(=O)c2cccc3ccccc23)c1	7	4	0	-5	.	3
Cc1cc(Br)cn2c(Cc3cccc(Cl)c3)c(-c3ccco3)nc12	.	.	.	27	i	.
COc1ccc(OC)c(/C=C2\S/C(=N/NC(=O)c3ccc4ccccc4c3)NC2=O)c1	7	4	4	70*	i	2
Cc1c2cc[n+](CCN3CCCCC3)cc2c(C)c2c1[nH]c1ccc(O)cc12	.	.	.	48*	?	.
O=C(Nc1sc2c(c1C(=O)N1CCOCC1)CCCCC2)c1cccnc1	19*	-5	1	1	i	0
COc1ccc(C)cc1S(=O)(=O)N(CC(=O)NCc1ccc(Cl)cc1)Cc1ccccc1	-2	0	0	-7	+	4
CCCCCCCCN1C(=O)[C@H](CC(=O)N2CCN(C(=O)OCC)CC2)C[C@@]2(C(=O)OCC)CCCC=C12	.	.	.	0	i	.
COc1ccc(/C=N/NC(=O)c2cc(C(C)(C)C)[nH]n2)cc1COc1ccc(F)cc1F	5	11	6	18	i	3
COc1cc2oc3cc(C#Cc4ccc(N)cc4)ccc3c(=O)c2cc1OC	1	6	-1	9	i	-1
CC(=O)OCCNc1cc(Sc2nc3ccccc3[nH]2)c2nonc2c1[N+](=O)[O-]	1	-6	1	4	+	-2
Cc1ccc(Cn2c(C(C)Nc3nc(-c4ccc(Cl)cc4)cs3)nc3cc(C(=O)NCCCO)ccc32)cc1 (centres undefined)	-2	-2	7	2	+	5
CC(C)CN1Cc2ccccc2Oc2cc(Br)ccc2S1(=O)=O	.	.	.	0	i	.
O=C(Nc1cc(S(=O)(=O)N2CCCCC2)ccc1O)c1ccccc1NS(=O)(=O)c1ccc(F)c(F)c1	7	13	16*	10	i	-6
Cn1cc(S(=O)(=O)CC(=O)Nc2ccc3c(c2)OCCO3)c2ccccc21	5	3	-2	2	i	1
